Where “and” joins values, the source holds several entries; their conditions need not be identical. Identical values can stand only once.
Columns and labels:
Rattus norvegicus [1] = assay: Percentage fall in systolic blood pressure in spontaneously hypertensive rats after 2 hr following 50 mg/kg p.o.; assay type: functional, Artery; conditions: route oral
Procedure, shortened: (§1)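 Male Okamoto-Aoki SHR, trained, in groups of four matched for mean systolic pressure; one group per run received water vehicle. Oral dosing in water (0.1 mL per 10 g) on two consecutive mornings. After the day-2 dose, rats were restrained at 30.0 ± 1.0 °C. Systolic pressure was read by tail cuff (inflated to 300 mmHg, first pulse) at 1–4 h. % fall is versus the untreated control group, by 1-tail t test (p ≤ 0.05).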

[2] = (§2) Distribution coefficient between 1-Octanol and phosphate buffer at pH7.4; assay type: physicochemical; conditions: 1-octanol/phosphate buffer, pH 7.4
Procedure, shortened: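 Octanol/buffer distribution measured at pH 7.4 in phosphate with sodium chloride. Either HPLC (0.004 M) or shake flask.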

Rattus norvegicus [3] = assay: Antihypertensive activity as percentage fall in systolic blood pressure in spontaneously hypertensive rats after a period of 1 hr for a dose of 50 mg/kg; assay type: functional, Artery; procedure, shortened: as §1
Rattus norvegicus [4] = assay: Antihypertensive activity as percentage fall in systolic blood pressure in spontaneously hypertensive rats after a period of 3 h for a dose of 50 mg/kg; assay type: functional, organism-based; parameters: dose 50 mg/kg; conditions: Artery; procedure, shortened: as §1
Rattus norvegicus [5] = assay: Antihypertensive activity as percentage fall in systolic blood pressure in spontaneously hypertensive rats after a period of 4 hr for a dose of 50 mg/kg; assay type: functional, organism-based; parameters: dose 50 mg/kg; conditions: Artery; procedure, shortened: as §1
Rattus norvegicus [6] = assay: Percentage fall in systolic blood pressure in spontaneously hypertensive rats after 3 h following 50 mg/kg p.o.; assay type: functional, Artery; conditions: route oral; procedure, shortened: as §1
Rattus norvegicus [7] = assay: Antihypertensive activity as percentage fall in systolic blood pressure in spontaneously hypertensive rats after a period of 2 hr for a dose of 50 mg/kg; assay type: functional, organism-based; parameters: dose 50 mg/kg; conditions: Artery; procedure, shortened: as §1
Rattus norvegicus [8] = assay: Antihypertensive activity as percentage fall in systolic blood pressure in spontaneously hypertensive rats after a period of 1 hr for a dose of 50 mg/kg po; assay type: functional, organism-based; parameters: dose 50 mg/kg; conditions: Artery; procedure, shortened: as §1
Rattus norvegicus [9] = assay: The antihypertensive activity as percentage fall in systolic blood pressure in spontaneously hypertensive rats after a period of 1 hr for a dose of 50 mg/kg po
Rattus norvegicus [10] = assay: The antihypertensive activity as percentage fall in systolic blood pressure in spontaneously hypertensive rats after a period of 3 hr for a dose of 50 mg/kg po
Rattus norvegicus [11] = assay: The antihypertensive activity as percentage fall in systolic blood pressure in spontaneously hypertensive rats after a period of 2 hr for a dose of 50 mg/kg po
Rattus norvegicus [12] = assay: The antihypertensive activity as percentage fall in systolic blood pressure in spontaneously hypertensive rats after a period of 4 hr for a dose of 50 mg/kg po
[13] = as §2; assay type: physicochemical; conditions: 1-octanol/phosphate buffer, pH 7.4; remark: listed apart in the source

SMILES	logD [2]	Decrease in blood pressure (Rattus norvegicus [3]) [%]	Decrease in blood pressure (Rattus norvegicus [4])	Decrease in blood pressure (Rattus norvegicus [5])	Decrease in blood pressure (Rattus norvegicus [7])	Decrease in blood pressure (Rattus norvegicus [8])	other results
CCC1CN(CCc2c[nH]c3ccccc23)CCC12CNC(=O)O2 (stereo not given)	2.01	16	Not significant	Not significant	–	–	Decrease in blood pressure (Rattus norvegicus [1]): 19%
CC(C)CC1NC(=O)OC12CCN(CCc1c[nH]c3ccccc13)CC2 (stereo not given)	–	27	–	Not significant	–	–	Decrease in blood pressure (Rattus norvegicus [6]): 22%
CC1NC(=O)OC12CCN(CCc1c[nH]c3ccccc13)CC2 (stereo not given)	1.43	18	Not significant	Not significant	Not significant	–	–
CCC1N(C)C(=O)OC12CCN(CCc1c[nH]c3ccccc13)CC2 (stereo not given)	2.14	–	Not significant	Not significant	Not significant	Not significant	–
COc1ccccc1OCC(O)CN1CCC2(CC1)CN(C(C)C)C(=O)O2 (stereo not given)	–	–	Not significant	Not significant	Not significant	Not significant	–
CCN1CC2(CCN(CC(O)COc3ccccc3OC)CC2)OC1=O (stereo not given)	–	11	Not significant	Not significant	Not significant	–	–
O=C1OC2(CCN(CCc3c[nH]c4ccccc34)CC2)CN1CCc1ccccc1	2.95	–	Not significant	Not significant	Not significant	Not significant	–
CCCN1CC2(CCN(CC(O)COc3ccccc3OC)CC2)OC1=O (stereo not given)	–	–	Not significant	Not significant	Not significant	Not significant	–
CCCC1NC(=O)OC12CCN(CCc1c[nH]c3ccccc13)CC2 (stereo not given)	2.31	36	–	Not significant	–	–	Decrease in blood pressure (Rattus norvegicus [1]): 12%; Decrease in blood pressure (Rattus norvegicus [6]): 16%
CCCN1CC2(CCN(CCc3c[nH]c4ccccc34)CC2)OC1=O	2.36	14	Not significant	Not significant	Not significant	–	–
CCCCN1CC2(CCN(CCc3c[nH]c4ccccc34)CC2)OC1=O	–	–	Not significant	Not significant	Not significant	Not significant	–
COCCN1CC2(CCN(CCc3c[nH]c4ccccc34)CC2)OC1=O	–	21	Not significant	Not significant	Not significant	–	–
O=C1OC2(CCN(CC(O)C3COc4ccccc4O3)CC2)CN1Cc1ccccc1 (stereo not given)	–	–	Not significant	Not significant	Not significant	Not significant	–
CCCN1CC2(CCN(CC(O)C3COc4ccccc4O3)CC2)OC1=O (stereo not given)	–	–	Not significant	Not significant	Not significant	Not significant	–
CCCC1CN(CCc2c[nH]c3ccccc23)CCC12CNC(=O)O2 (stereo not given)	2.42	21	Not significant	Not significant	Not significant	–	–
O=C1OC2(CCN(CC(O)C3COc4ccccc4O3)CC2)CN1c1ccccc1 (stereo not given)	–	16	Not significant	Not significant	Not significant	–	–

SMILES	logD [2]	Decrease in blood pressure (Rattus norvegicus [3]) [%]	Decrease in blood pressure (Rattus norvegicus [4])	Decrease in blood pressure (Rattus norvegicus [5])	Decrease in blood pressure (Rattus norvegicus [7])	Decrease in blood pressure (Rattus norvegicus [8])	other results
CCC1NC(=O)OC12CCN(CC(O)C1COc3ccccc3O1)CC2 (stereo not given)	–	–	–	–	–	–	Decrease in blood pressure (Rattus norvegicus [9]): 47%; Decrease in blood pressure (Rattus norvegicus [10]): 32%; Decrease in blood pressure (Rattus norvegicus [11]): 43%; Decrease in blood pressure (Rattus norvegicus [12]): 40%
CC(C)C1NC(=O)OC12CCN(CCc1c[nH]c3ccccc13)CC2 (stereo not given)	–	26	Not significant	Not significant	–	–	Decrease in blood pressure (Rattus norvegicus [1]): 17%
COc1ccccc1OCC(O)CN1CCC2(CC1)CN(Cc1ccccc1)C(=O)O2 (stereo not given)	–	–	Not significant	Not significant	Not significant	Not significant	logD [13]: 2.19
O=C1OC2(CCN(CCc3c[nH]c4ccccc34)CC2)CN1Cc1ccccc1	2.91	–	Not significant	Not significant	Not significant	Not significant	–
O=C1NC(c2ccccc2)C2(CCN(CC(O)C3COc4ccccc4O3)CC2)O1 (stereo not given)	2.41	–	Not significant	Not significant	Not significant	Not significant	–
COc1ccccc1OCC(O)CN1CCC2(CC1)CNC(=O)O2 (stereo not given)	0.69	–	Not significant	Not significant	Not significant	Not significant	–
O=C1NC(Cc2ccccc2)C2(CCN(CC(O)C3COc4ccccc4O3)CC2)O1 (stereo not given)	2.41	–	Not significant	Not significant	Not significant	Not significant	–
CCC1NC(=O)OC12CC[N+](C)(CCc1c[nH]c3ccccc13)CC2.[I-] (stereo not given)	–	20	Not significant	Not significant	Not significant	–	–
COc1ccccc1OC[C@@H](O)CN1CCC2(CC1)CN(C)C(=O)O2	–	25	–	–	–	–	Decrease in blood pressure (Rattus norvegicus [1]; 50 mg/kg): 16% and 13%; Decrease in blood pressure (Rattus norvegicus [6]): 10%
COc1ccccc1OC[C@H](O)CN1CCC2(CC1)CN(C)C(=O)O2	–	10	Not significant	Not significant	–	–	Decrease in blood pressure (Rattus norvegicus [1]): 5%
CCCCC1NC(=O)OC12CCN(CCc1c[nH]c3ccccc13)CC2 (stereo not given)	–	24	–	Not significant	–	–	Decrease in blood pressure (Rattus norvegicus [1]): 14%; Decrease in blood pressure (Rattus norvegicus [6]): 15%
O=C1NC(c2ccccc2)C2(CCN(CCc3c[nH]c4ccccc34)CC2)O1 (stereo not given)	2.61	–	Not significant	Not significant	Not significant	Not significant	–
CCCCN1CC2(CCN(CC(O)COc3ccccc3OC)CC2)OC1=O (stereo not given)	–	–	Not significant	Not significant	Not significant	Not significant	–
O=C1OC2(CCN(CC(O)C3COc4ccccc4O3)CC2)CN1CCc1ccccc1 (stereo not given)	2.79	14	Not significant	Not significant	Not significant	–	–
COc1ccccc1OCC(O)CN1CCC2(CC1)CN(CCc1ccccc1)C(=O)O2 (stereo not given)	–	–	Not significant	Not significant	Not significant	Not significant	–
CCCCN1CC2(CCN(CC(O)C3COc4ccccc4O3)CC2)OC1=O (stereo not given)	–	–	Not significant	Not significant	Not significant	Not significant	–
